Shown are actives, neighbours in structure and some others; about 4.6% of the full set was active somewhere.
OX1R antag-1: OX1R (human) antagonism; 330,000 tested, 1.8% active; O43613; OX1R-expressing cells, FRET antagonist read-out; inhibition, % at 6.6 µM; in the data active = inhibition mostly above about 38%, no sharp cut-off; inactive = mostly below about 40%;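 note: 0% = agonist challenge alone and 100% = reference antagonist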
OX1R antag-2: antagonists of human orexin 1 receptor; O43613; CHO/OX1R cells, Fluo-8 calcium fluorescence, orexin A; 330,000 tested, 0.43% active; AID 434989; inhibition, % at 5 µM;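 active = inhibition above its plate's threshold, mean inhibition of all tested compounds on the plate plus 3 SD, cut at about 37% in these data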;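 note: 0% = orexin A challenge wells and 100% = SB-334867-A antagonist wells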
CHO parental Ca: counter-screen: ATP calcium response change in parental CHO cells; parental CHO-K1, ATP-induced calcium, Fluo-8 fluorescence; inhibition, % at 5.6 µM; 330,000 tested, 0.63% active; AID 463079;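 active = inhibition above that plate's mean sample inhibition plus 3 SD, cut at about 26% in these data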;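 note: 0% = ATP-challenged DMSO wells and 100% = DMSO wells without ATP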
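Test system: untransfected parental CHO cell line. Compound: one dose, 5.6 µM nominal. Detection: intracellular calcium via Fluo-8 no-wash fluorescent dye. Measure: % inhibition. Benchmarks: ATP-challenged DMSO wells low, unchallenged DMSO wells high.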
GPR7 antag: antagonists of human GPR7 (neuropeptides B/W receptor 1); GPR7-expressing cells, fluorescence antagonist assay; inhibition, % at 4.4 µM; 290,000 tested, 1.1% active; AID 1861; P48145; in the data active = inhibition above about 16%, passing the limit was not always enough;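 note: cells stimulated with the agonist NPW; 0% = agonist with vehicle and 100% = vehicle without agonist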
Target sequence (P48145 whole entry, looked up): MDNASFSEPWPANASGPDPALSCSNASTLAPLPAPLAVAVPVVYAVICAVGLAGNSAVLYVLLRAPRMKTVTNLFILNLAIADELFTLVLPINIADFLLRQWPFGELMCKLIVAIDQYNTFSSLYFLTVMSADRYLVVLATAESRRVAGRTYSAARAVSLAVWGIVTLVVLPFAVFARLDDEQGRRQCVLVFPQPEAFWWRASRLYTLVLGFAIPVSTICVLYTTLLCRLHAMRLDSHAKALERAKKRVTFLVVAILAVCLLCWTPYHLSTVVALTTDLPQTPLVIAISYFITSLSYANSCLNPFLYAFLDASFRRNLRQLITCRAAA
TAAR1 antagonist: antagonists of human TAAR1; CHO RD-HGA16 TAAR1, Fluo-8 calcium fluorescence, antagonist; 360,000 tested, 1.5% active; inhibition, % at 3 µM;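 active = inhibition above a per-plate cutoff, the mean inhibition of test compounds on that plate plus 3 SD, cut at about 49% in these data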;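 note: 0% = DMSO plus EC80 beta-PEA response and 100% = DMSO alone without agonist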
Target sequence (Q96RJ0 whole entry, looked up): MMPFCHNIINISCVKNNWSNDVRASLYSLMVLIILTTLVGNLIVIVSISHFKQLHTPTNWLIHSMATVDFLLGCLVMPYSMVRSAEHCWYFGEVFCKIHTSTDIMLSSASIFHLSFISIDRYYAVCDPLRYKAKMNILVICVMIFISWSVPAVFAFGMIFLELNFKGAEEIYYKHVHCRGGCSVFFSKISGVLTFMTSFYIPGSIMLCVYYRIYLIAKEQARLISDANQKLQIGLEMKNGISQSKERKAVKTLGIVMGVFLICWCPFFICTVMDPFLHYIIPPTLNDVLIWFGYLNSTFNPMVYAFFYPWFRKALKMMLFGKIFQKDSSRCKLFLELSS
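Test system: CHO RD-HGA16 cells bearing hTAAR1 | Reagent: β-PEA, EC80 | Compound dosing: 3 µM, single point | Schedule: Dye loading 75 min at 37 °C, then 30 min room temperature | Signal: Calcium fluorescence with Fluo-8 | Evaluation: Percent inhibition of PEA-evoked calcium signal, max/basal emission ratio | Control set: DMSO-only wells and EC80 β-PEA-stimulated wells | Repeats: Singlicate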
TAAR1 ag: human TAAR1 agonism | Q96RJ0 | CHO RD-HGA16 TAAR1, Fluo-8 calcium fluorescence; vehicle wells 0%, saturating PEA agonist 100% | activation, % at 3 µM | 360,000 tested, 0.99% active | AID 624467;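 active = activation above the mean activation of all test compounds in the run plus 3 SD, cut at about 38% in these data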
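System: CHO-derived RD-HGA16 cells with stable Gα16 and human TAAR1. Times: 17-24 h plating, Fluo-8 75 min 37 °C, 30 min RT. Measured by: calcium-sensitive Fluo-8 signal, excitation 470-495, emission 515-575 nm. Read-out basis: % activation relative to PEA EC100 response. Control set: DMSO and PEA EC100. Repeats: no replicates (n 1).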
Active calls of the source: *; . = no result shown.

SMILES	OX1R antag-1	OX1R antag-2	CHO parental Ca	GPR7 antag	TAAR1 antagonist	TAAR1 ag
CCOc1ccccc1C(C(=O)NC1CCCC1)N(Cc1ccco1)C(=O)CNC(=O)c1ccco1 (configuration not stated)	12	-25	-30	-14	-17	6
O=C(N/N=C/c1cccnc1)c1ccc(NC(=O)c2ccccc2Cl)cc1	21	-5	-7	8	50*	12
CCOC(=O)c1c(N)sc(C(=O)N2CCOCC2)c1C	2	-12	-2	-14	-16	4
Cc1ccccc1C(=O)Nc1c(C(=O)N2CCN(C)CC2)cnn1-c1ccccc1	4	-7	1	4	-34	1
O=C(COC(=O)c1ccccc1[N+](=O)[O-])c1ccc2c(c1)OCO2	14	-10	3	.	3	5
CCCNC(=O)Nc1nc2ccccc2s1	7	-17	-2	-7	-4	1
O=C(NC(=S)NC(CO)Cc1ccccc1)c1ccc(F)cc1 (configuration not stated)	9	-28	-18	-16	-24	-2
O=C(NCCCN1CCOCC1)C(=O)N/N=C/c1ccccc1	15	-5	-4	4	19	0
O=S(=O)(c1ccccc1)N1CCN(S(=O)(=O)c2ccccc2)c2ccccc21	.	.	.	.	17	0
N#CC(/C(=N/S(=O)(=O)c1cccs1)c1ccccc1)c1nc2ccccc2[nH]1 (configuration not stated)	43*	-18	-12	4	30	15
COc1cccc2sc(Nc3nc(-c4ccccn4)cs3)nc12	114*	102*	45*	-6	.	.
O=C(NCc1cccc(C(F)(F)F)c1)c1cc(Cl)cc(Cl)c1	42*	-33	-22	1	-6	9
Cc1c(-n2c(SCC(=O)NC(C)C)nc3ccccc3c2=O)c(=O)n(-c2ccccc2)n1C	8	-14	3	-4	-9	1
COc1ccc(OC)c(N(CC(=O)NC2CC3CCC2C3)S(=O)(=O)c2ccccc2)c1 (configuration not stated)	46*	-41	-40	20	-22	6
Cc1cccc(C(=O)NCC(=O)N(C)Cc2nc3ccccc3c(=O)[nH]2)c1	2	4	-9	.	7	5
COc1ccc(-c2nn(-c3ccccc3)cc2C(=O)Nc2nccs2)cc1	26	-11	-15	12	48	12
CN(C)S(=O)(=O)c1ccc(Cl)c(NC(=O)COC(=O)CNS(=O)(=O)c2c(F)cccc2F)c1	.	.	.	.	5	2
O=[S@]1Oc2ccccc2-c2ccccc21	6	9	-5	.	12	51*
CN(C)c1ccc(C(CNS(=O)(=O)c2ccc3ccccc3c2)N2CCOCC2)cc1 (configuration not stated)	17	-29	-14	.	-6	3
CCCSc1nc2c(cnn2-c2ccc(Cl)cc2)c(=O)[nH]1	-7	-4	6	-12	1	8
NCC(=O)NCC(=O)NC1(C(=O)O)CCCC1	.	.	.	.	-26	2
Cc1ccc(Nc2nc(CSc3nnc(-c4cccnc4)n3-c3ccccc3C)cs2)cc1	67*	-6	-38	1	-45	-2
COc1ccc2c(=O)cc(-c3ccccc3)n(C)c2c1	9	4	-9	-2	-13	0
O=C(Nc1ccncc1)c1ccc2c(c1)C(=O)N(CC1CCCO1)C2=O (configuration not stated)	53*	-14	-16	-9	35	36
CCn1c2ccccc2c2cc(NC(=O)COc3ccccc3)ccc21	65*	-20	-35	-12	-3	1
SMILES	OX1R antag-1	OX1R antag-2	CHO parental Ca	GPR7 antag	TAAR1 antagonist	TAAR1 ag
O=C1N=C(O)CN1/N=C/c1ccc(-c2ccc([N+](=O)[O-])cc2)o1	59*	-13	-20	.	-14	-2
CC(C)(C)N1CC(C(=O)O)CC1=O (configuration not stated)	7	4	3	0	0	4
COc1ccccc1N(C)S(=O)(=O)c1ccc(Cl)c(C(=O)NNC(=O)c2ccccc2O)c1	47	-15	-15	-13	-15	4
COc1ccc(NC(=O)N(C)C[C@H]2Oc3c(NC(=O)Nc4ccc5c(c4)OCO5)cccc3C(=O)N([C@H](C)CO)C[C@@H]2C)cc1	8	-10	8	.	49*	22
O=C(Nc1cc(S(=O)(=O)N2CCOCC2)ccc1N1CCCCC1)c1cc(-c2ccccn2)nc2ccccc12	11	-32	-17	-5	37	10
COc1ccc(S(=O)(=O)N2CCSC2c2ccc(OC)c(OC)c2)cc1 (configuration not stated)	26	6	-4	-12	-7	11
CCOCCCNC(=O)C(c1ccc(OC)cc1)N(Cc1cccs1)C(=O)c1ccccn1 (configuration not stated)	0	-9	-4	-15	50*	18
Cn1nc(C(=O)Nc2ccc(-n3cnnn3)cc2)c2ccccc2c1=O	3	-27	-18	.	18	6
CC1Cc2cc(S(=O)(=O)CCC(=O)N3CCN(c4ccccc4)CC3)ccc2N1C(=O)C1CC1 (configuration not stated)	29	-11	-14	-15	-10	4
CCc1nc(Nc2ccc(OC)c(OC)c2)c2nnn(Cc3ccccc3Cl)c2n1	25	-4	30*	-14	20	4
O=C1Nc2ccccc2/C1=C/C(=O)c1cccs1	33	19	-2	26*	18	9
COc1ccc(C(=O)C[n+]2ccc3ccccc3c2C)cc1	3	-10	14	-3	0	5
COc1ccc(NC(=O)CC(C)c2ccccc2)cc1S(=O)(=O)N1CCOCC1 (configuration not stated)	4	-18	-16	.	-10	10
COc1ccc(CC(=O)NNc2ncnc3c2cnn3C)cc1	3	-9	0	-4	6	6
Clc1ccc2[nH]c3c(N4CCC5(CC4)OCCO5)ncnc3c2c1	82*	24	31	10	.	.
CCOc1ccccc1NC(=O)C(Sc1ccccc1)c1ccccc1 (configuration not stated)	37	59*	57*	-21	57*	12
COc1ccc(CNC(=O)C(C)N(Cc2ccccc2OC)C(=O)c2snc(C(N)=O)c2N)cc1 (configuration not stated)	21	-24	-14	-4	51*	15
Cc1cc(C)cc(Cn2c3ccc(NC(=O)NCCc4cccs4)cc3c(=O)n2C)c1	.	.	.	.	59*	42*
O=C(CCCCCN1C(=O)c2cccc3cccc(c23)C1=O)NC1CCS(=O)(=O)C1 (configuration not stated)	60	-19	-22	-4	-12	0
O=C(N1CCCCCC1)N1CCN(S(=O)(=O)c2cccc([N+](=O)[O-])c2)CC1	52*	-19	-12	16	-4	2
O=C1CC(N2CCN(S(=O)(=O)c3cccc(C(F)(F)F)c3)CC2)C(=O)N1Cc1ccccc1 (configuration not stated)	16	-8	-12	25*	14	11
O=C(Nc1ccc(Br)cc1)c1cccc(S(=O)(=O)Nc2cnc3ccccc3c2)c1	54	5	42*	9	21	3
CC(C)c1ccc(CNc2ccc([N+](=O)[O-])cn2)cc1	10	-8	18	-1	48	8
CCc1ccccc1NC(=O)CCc1c(C)nc(SC)nc1C	20	-24	-23	-9	9	1
